The record followed here is ChEMBL document CHEMBL4024803, “New Steroidal 4-Aminoquinolines Antagonize Botulinum Neurotoxin Serotype A in Mouse Embryonic Stem Cell Derived Motor Neurons in Postintoxication Model” (J Med Chem, 2018).

For series [1], the target named is Botulinum neurotoxin type A (Clostridium botulinum) (UniProt P0DPI0). Description: Inhibition of Clostridium botulinum BoNT/A light chain at 20 uM using P39 as substrate preincubated for 10 mins followed by substrate addition measured after 10 mins by HPLC method relative to control. A digest of the protocol: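 Purified BoNT/A light chain (20 nM) with 0.2 mg/mL BSA in 50 mM HEPES pH 7.4, preincubated with compound for 10 min at room temperature. Cleavage fragments were separated by reversed-phase HPLC (214/280 nm). Percent inhibition was taken from fragment peak areas with vs without compound. Mean of three experiments.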

Series [2] shares this target. The series can be described thus: Inhibition of Clostridium botulinum BoNT/A holotoxin-mediated SNAP-25 cleavage in mouse HBG3 cell-derived motor neurons assessed as full length of SNAP-25 at 10 uM preincubated for 30 mins followed by intoxication measured after 4 hrs by Western blot method relative to control. On the set-up: scale not given: the % may be the effect or the level left.

Series [3] has the same target. The series can be described thus: Inhibition of Clostridium botulinum BoNT/A holotoxin-mediated SNAP-25 cleavage in mouse HBG3 cell-derived motor neurons assessed as full length of SNAP-25 at 20 uM preincubated for 30 mins followed by intoxication measured after 4 hrs by Western blot method relative to control. On the set-up: scale not given: the % may be the effect or the level left.

For series [4] the target is unchanged. Description: Inhibition of Clostridium botulinum BoNT/A holotoxin-mediated SNAP-25 cleavage in mouse HBG3 cell-derived motor neurons preincubated for 30 mins followed by intoxication measured after 4 hrs by Western blot method.
For series [5] the target is unchanged. Description: (§1) Inhibition of Clostridium botulinum BoNT/A light chain using P39 as substrate preincubated for 10 mins followed by substrate addition measured after 10 mins by HPLC method.
In series [6] the target is Botulinum neurotoxin type A (Clostridium botulinum, UniProt P0DPI0). The series is described as §1.
A short description of series [7]: Distribution co-efficient, log D of the compound at pH 10 by reversed-phase thin-layer chromatographic method. The settings on record: buffer. The format is physicochemical. The essentials: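 Reversed-phase thin-layer chromatography at pH 10, mobile phase acetone/NH3/H2O (85/5/10).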
Series [8] is described as follows: Distribution co-efficient, log D of the compound at pH 1 by reversed-phase thin-layer chromatographic method. The format is physicochemical. The settings on record: buffer. The essentials: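 Reversed-phase thin-layer chromatography at pH 1, mobile phase MeOH/HCl (70/30).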

As for `CC(CCCN(C)Cc1ccc(-c2csc3ccc(F)cc23)cc1)Nc1ccnc2ccccc12` (configuration not stated), the inhibition in series [1] stood at 48%.
In series [1], `N#Cc1ccc(-c2ccc(-c3ccc(CNCCNc4ccnc5cc(Cl)ccc45)cc3)s2)cc1` displayed an inhibition of 36%.
In series [1], `CN(CCCCCCNc1ccnc2ccccc12)Cc1ccc(-c2ccc(-c3ccc(C#N)cc3)s2)cc1` had an inhibition of 55%.
Take `CC(CCNCCC12CC3CC(CC(C3)C1)C2)Nc1ccnc2ccccc12` (configuration not stated): the inhibition in series [1] was 42%.
Take `CC(CCNc1ccnc2ccccc12)NCCC12CC3CC(CC(C3)C1)C2` (configuration not stated): the values for the Activity in series [2] and in series [3] were 23% and 24%, respectively. In addition, the inhibition entry in series [4] is “Dose-dependent effect”.
For `N#Cc1ccc2scc(-c3ccc(CNCCCCNc4ccnc5ccccc45)cc3)c2c1`, the inhibition result was “Dose-dependent effect” in series [5], 84% in series [1] and “Dose-dependent effect” in series [4]. This compound registered an IC50 in series [6] of 4.6 µM. The results for the Activity in series [2] and in series [3] were 21% and 26%, respectively. Further, the chromatographic logD in series [7] amounted to 3.67.
`N#Cc1ccc2c(-c3ccc(CNCCCCNc4ccnc5ccccc45)cc3)csc2c1` came in with an inhibition in series [1] of 23%.
With `N#Cc1ccc2scc(-c3ccc(CNCCCCCCNc4ccnc5ccccc45)cc3)c2c1`, the figures for the inhibition result in series [5], in series [1] and in series [4] were “Dose-dependent effect”, 75% and “Dose-dependent effect”, respectively. For the same compound, in series [6], the IC50 came out at 3.3 µM. In addition, the Activity in series [2] was 36%; in series [3], 43%. This compound showed a chromatographic logD in series [7] of 3.85.
`C#Cc1ccc(-c2ccc(-c3ccc(CNCCCCCCCCNc4ccnc5ccccc45)cc3)s2)cc1` came in with an inhibition in series [1] of 53%.
Consider `N#Cc1ccc(-c2ccc(-c3ccc(CNCCCCCCNc4ccnc5ccccc45)cc3)s2)cc1`, for which the inhibition result in series [5] was “Dose-dependent effect”; in series [1], 70 to 80%; in series [4] it was “Dose-dependent effect”. Also, the IC50 in series [6] stood at 3.4 µM. For the same compound, the Activity worked out at 22% in series [2] and 48% in series [3]. This compound also showed a chromatographic logD in series [8] of 3.08.
`CC(CCNCCC12CC3CC(CC(C3)C1)C2)Nc1ccnc2cc(Cl)ccc12` (configuration not stated) displayed an inhibition in series [1] of 64%.
In the case of `CC(CCN(C)CC12CC3CC(CC(C3)C1)C2)Nc1ccnc2ccccc12` (configuration not stated), the results for the inhibition entry in series [5], in series [1] and in series [4] were “Dose-dependent effect”, 51% and “Dose-dependent effect”, respectively. This compound also registered an IC50 in series [6] of 5.2 µM. For the same compound, the Activity is 47% in series [2] and 46% in series [3].
Take `CC(CCNCCC12CC3CC(CC(C3)C1)C2)Nc1c(F)cnc2ccccc12` (configuration not stated): the Activity turned out to be 30% in series [2] and 32% in series [3]. Also, the chromatographic logD in series [7] turned out to be 4.13. Besides, the inhibition result in series [4] was “Dose-dependent effect”.
Regarding `N#Cc1ccc(-c2ccc(-c3ccc(CNCCCCCCNc4ccnc5cc(Cl)ccc45)cc3)s2)cc1`, in series [1], the inhibition worked out at 30%.
Same read-out and setting: the value for `N#Cc1ccc2c(-c3ccc(CNCCCCCCNc4ccnc5ccccc45)cc3)csc2c1` was 8%.
As to `C#Cc1ccc(-c2ccc(-c3ccc(CNCCNc4ccnc5cc(Cl)ccc45)cc3)s2)cc1`, the inhibition in series [1] worked out at 19%.
As to `CC(CCCNCc1ccc(-c2csc3ccc(F)cc23)cc1)Nc1ccnc2ccccc12` (configuration not stated), the figures for the inhibition entry in series [5], in series [1] and in series [4] were “Dose-dependent effect”, 69% and “Dose-dependent effect”, respectively. The compound also came in with an IC50 in series [6] of 8.8 µM. Further, the Activity in series [2] and in series [3] was 62% in each case. This compound displayed a chromatographic logD in series [7] of 3.98.
Take `CC(=O)O[C@H]1C[C@H]2[C@@H]([C@H](OC(C)=O)C[C@@H]3C[C@H](N)CC[C@@]32C)[C@@H]2CC[C@H]([C@H](C)CCCN(C)CCCCNc3ccnc4ccccc34)[C@@]12C`: the inhibition result was “Dose-dependent effect” in series [5], 52% in series [1] and “Dose-dependent effect” in series [4]. Also, the IC50 in series [6] turned out to be 1.5 µM. Further, the Activity was 70% in series [2] and 69% in series [3]. For the same compound, in series [8], the chromatographic logD came out at 2.11.
Turning to `CN(CCCCNc1ccnc2ccccc12)Cc1ccc(-c2csc3ccc(F)cc23)cc1`, the Activity came to 44% in series [2] and 55% in series [3]. The inhibition is 46% in series [1] and “Dose-dependent effect” in series [4]. The compound also returned a chromatographic logD in series [7] of 3.98.
For the compound `CC(CCNc1ccnc2cc(Cl)ccc12)NCC12CC3CC(CC(C3)C1)C2` (configuration not stated), the inhibition result is “Dose-dependent effect” in series [5], 65% in series [1] and “Dose-dependent effect” in series [4]. In series [6], the IC50 came out at 2.7 µM. Further, the values for the Activity in series [2] and in series [3] were 29% and 30%, respectively. The chromatographic logD in series [7] worked out at 3.4.
With `N#Cc1ccc(-c2ccc(-c3ccc(CNCCCCCCCCNc4ccnc5cc(Cl)ccc45)cc3)s2)cc1`, the inhibition in series [1] worked out at 14%.
In the case of `CC(CCNCC12CC3CC(CC(C3)C1)C2)Nc1c(F)cnc2ccccc12` (configuration not stated), the results for the Activity in series [2] and in series [3] were 24% and 23%, respectively. In addition, the chromatographic logD in series [7] was found to be 3.09. Further, the inhibition entry in series [4] was “Dose-dependent effect”.
For `CC(CCCNCc1ccc(-c2csc3ccc(C#N)cc23)cc1)Nc1ccnc2ccccc12` (configuration not stated), the values for the inhibition result in series [5], in series [1] and in series [4] were “Dose-dependent effect”, 61% and “Dose-dependent effect”, respectively. This compound also showed an IC50 in series [6] of 10.2 µM. Also, the Activity is 34% in series [2] and 53% in series [3]. The compound further had a chromatographic logD in series [7] of 3.67.
For the compound `CN(CCCNc1ccnc2ccccc12)CC12CC3CC(CC(C3)C1)C2`, the figures for the Activity in series [2] and in series [3] were 30% and 31%, respectively. For the same compound, the figures for the inhibition in series [1] and in series [4] were 30% and “Dose-dependent effect”, respectively.
On to `N#Cc1ccc(-c2ccc(-c3ccc(CNCCCCNc4ccnc5ccccc45)cc3)s2)cc1`, for which the inhibition result in series [5] was “Dose-dependent effect”; in series [1], 67%; in series [4], “Dose-dependent effect”. Further, the IC50 in series [6] was found to be 9.3 µM. Also, the Activity was determined as 18% in series [2] and 39% in series [3]. The compound further displayed a chromatographic logD in series [8] of 2.93.
`CN(CCCNc1ccnc2ccccc12)CCC12CC3CC(CC(C3)C1)C2` showed an inhibition in series [1] of 31%.
In the case of `CC(CCNCC12CC3CC(CC(C3)C1)C2)Nc1c(F)cnc2cc(Cl)ccc12` (configuration not stated), the Activity in series [2] was 31%; in series [3] it was 35%. The figures for the inhibition in series [1] and in series [4] were 15% and “Dose-dependent effect”, respectively. In series [7], this compound displayed a chromatographic logD of 3.24.
In turn, `CC(=O)O[C@H]1C[C@H]2[C@@H]([C@H](OC(C)=O)C[C@@H]3C[C@H](N)CC[C@@]32C)[C@@H]2CC[C@H]([C@H](C)CCCNCCCC(=O)Nc3ccnc4cc(Cl)ccc34)[C@@]12C` displayed an inhibition in series [1] of 37%.
On to `Fc1ccc2scc(-c3ccc(CNCCCCNc4ccnc5ccccc45)cc3)c2c1`, for which the inhibition in series [1] was found to be 34%.
Take `CC(CCNCCC12CC3CC(CC(C3)C1)C2)Nc1c(F)cnc2cc(Cl)ccc12` (configuration not stated): the values for the Activity in series [2] and in series [3] were 30% and 29%, respectively. For the same compound, the inhibition was 2% in series [1] and “Dose-dependent effect” in series [4]. This compound came in with a chromatographic logD in series [7] of 4.33.
With `Fc1ccc2scc(-c3ccc(CNCCCCCCNc4ccnc5ccccc45)cc3)c2c1`, the inhibition in series [1] is 56%.
